Many of the other results were omitted from the sample, so hits are more common in it than they were.
D1 mod = D1 dopamine receptor (human) allosteric modulation. P21728. HEK293 D1, CRE-luciferase, dopamine EC30 potentiation; actives deviate in either direction. B-score at 10 µM. actives 5.9% (n = 58,000). AID 641;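 active = luminescence count or its row- and column-corrected plate score outside the 99.7% band of the plate's sample wells, on either side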
Target sequence (P21728 whole entry, looked up): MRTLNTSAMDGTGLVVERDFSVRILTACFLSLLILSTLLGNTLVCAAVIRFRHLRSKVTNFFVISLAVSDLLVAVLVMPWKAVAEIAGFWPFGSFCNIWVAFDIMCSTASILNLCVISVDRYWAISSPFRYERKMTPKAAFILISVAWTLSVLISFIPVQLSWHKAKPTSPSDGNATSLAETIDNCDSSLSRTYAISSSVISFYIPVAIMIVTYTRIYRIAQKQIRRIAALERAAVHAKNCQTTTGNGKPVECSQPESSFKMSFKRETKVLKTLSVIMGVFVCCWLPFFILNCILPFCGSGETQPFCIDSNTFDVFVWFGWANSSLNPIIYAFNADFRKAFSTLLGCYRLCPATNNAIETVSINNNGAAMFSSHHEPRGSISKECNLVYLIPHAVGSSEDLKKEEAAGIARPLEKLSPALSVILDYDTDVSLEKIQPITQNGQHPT
DAT uptake mod = human DAT dopamine uptake with cocaine, either direction; Q01959; LLC-PK1 hDAT cells, [14C]-dopamine uptake with cocaine IC80; actives deviate in either direction; B-score at 10 µM; actives 1.3% (n = 110,000);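 active = Z score or B-score, a plate-position-corrected score, falls beyond the plate's 99.7% confidence bounds, in either direction; inactive = both scores lie inside the 99.7% bounds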
WNV NS2B-NS3 inh = WNV NS2B-NS3 proteinase inhibition; WNV NS2B-NS3 protease, fluorogenic substrate Ex360/Em465; stronger effect = lower value; z-score (test concentration not listed); actives 0.18% (n = 65,000); AID 577; in the data active = z-score below about -3
AP ELISA ortho = alternative pathway complement inhibition, orthogonal assay. actives 0.08% (n = 62,000). Human serum alternative complement pathway, LPS-coated ELISA, C3 deposition; tested in compound mixtures. AID 1235. inhibition, % at 5 µM;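 active = inhibition above 30% in each of the two pooled mixtures holding the compound, so the lower value exceeds 30%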
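Test system – human serum alternative complement pathway, C3 deposition on LPS-coated wells · Buffer or medium – diluted human serum in Mg2+-EGTA GVB++ · Compound dosing – 5 µM each compound, pools of ten, 50 µM per pool · Schedule – 1 h serum-compound exposure at 37 °C · Measured by – Anti-C3 ELISA, OD 450 nm · Read-out basis – percent inhibition of C3 deposition onto LPS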
D1 PAM confirm = confirmation of human D1 dopamine receptor allosteric modulators | shares compounds with D1 mod | HEK293 D1 CRE-luciferase, dopamine EC30 potentiation; stronger effect = higher value | luminescence at 10 µM | actives 88% (n = 2,200);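 active = luminescence in either of two replicates above the same-plate mean plus 3 SD of the low-dose dopamine control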
D1 ag no DA = activates D1 CRE-luciferase signal without dopamine present; shares compounds with D1 mod; HEK293 D1 CRE-luciferase, luminescence, no dopamine; stronger effect = higher value; luminescence at 10 µM; actives 0.8% (n = 1,900); AID 646; in the data active = luminescence above about 3900
Isoprot counter = isoproterenol response counter-screen activity for D1 modulators. shares compounds with D1 mod. luminescence at 10 µM. actives 63% (n = 2,200). HEK293 D1 CRE-luciferase, isoproterenol EC30 counter-screen; stronger effect = higher value;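 active = luminescence in either replicate above plate mean of wells with a partly effective reference agonist dose plus 3 SD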;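 note: isoproterenol raises cAMP through native beta-adrenoceptor Gs so signal bypasses D1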
Numbers stand for hits; – = inactive; · = no result given.

SMILES | D1 mod | DAT uptake mod | WNV NS2B-NS3 inh | AP ELISA ortho | D1 PAM confirm | D1 ag no DA | Isoprot counter
O=C(CSc1nc2ccccc2s1)NC(=O)NCc1ccco1 | 5.9 | – | – | – | 8872 | – | –
COCCNC(=O)CSCc1c(F)cccc1Cl | – | – | – | – | · | · | ·
CC(C)Nc1nc(C#N)nc(NC(C)C)n1 | 11 | – | – | – | 12292 | · | 3804
Cc1ccc(S(=O)(=O)c2cc3c(=O)n4ccccc4nc3n(C)c2=N)cc1 | 5.3 | · | – | · | 13268 | – | 3184
COc1cccc(OC)c1C(=O)N1CCN=C1SCc1cccnc1 | – | – | – | – | · | · | ·
COC(=O)C1(CC2CC(c3ccccc3)=NO2)CCN(C(=O)OC(C)(C)C)CC1 (stereo unspecified) | · | – | · | · | · | · | ·
CC(Oc1ccc(C(C)(C)C)cc1)c1ccnc2nc(/N=C/N(C)C)nn12 (stereo unspecified) | · | – | · | · | · | · | ·
C/C(=C\C(=O)c1ccc(C)cc1)Nc1cccc(O)c1 | – | · | – | – | · | · | ·
CCCSc1nsc(SCCC)c1C(N)=O | 4.4 | – | – | – | 9628 | – | –
COC(=O)c1ccc(C23CC4(C2)[C@H](CN(CC2CCCCC2)[C@@H]4c2ccccc2)C3c2ccc(C(F)(F)F)cc2)cc1 (stereo partly specified) | · | – | · | · | · | · | ·
CCC1CCc2c(sc(NC(=O)c3ccco3)c2C(N)=O)C1 (stereo unspecified) | · | – | · | · | · | · | ·
CCO[C@@H]1OC(C(=O)N2CCN(C)CC2)=C[C@H](c2coc3ccccc3c2=O)[C@H]1CCCO | · | – | · | · | · | · | ·
COCCNC(=O)CSc1nc(-c2ccc(OC)c(OC)c2)cc(C(F)(F)F)n1 | 9.3 | – | – | – | 12172 | – | 6624
O=C1C2C3CCCC3=C3CCCC3C2C(=O)N1c1ccccc1 (stereo unspecified) | – | – | – | – | · | · | ·
CCC(=O)n1nc(-c2ccco2)nc1N | 15 | – | – | – | 6080 | – | –
Cc1cc(C)cc(OCc2nnc(SCC(=O)OC(C)C)o2)c1 | · | – | · | · | · | · | ·
CCOC(=O)[C@H](CCc1ccccc1)N[C@@H](C)C(=O)N1[C@H](C(=O)O)C[C@@H]2CCC[C@@H]21 | · | – | · | · | · | · | ·
COc1ccc(-c2cc(C(F)F)n3ncc(C(=O)N4CCSCC4)c3n2)cc1 | 5.2 | – | – | – | 8908 | – | 4756
COc1cc2c(cc1OC)CN(C(=O)CSc1nc(C)cc(C)c1C#N)CC2 | · | – | · | · | · | · | ·
Cc1cc(=O)oc2cc(OC(C)C(=O)Nc3nccs3)ccc12 (stereo unspecified) | 4.6 | – | – | – | 12128 | – | 3488
COc1ccc(/C=C(/C#N)c2cccnc2)cc1OC | 34 | – | – | – | 21544 | – | 5004
CC(C)CSc1nc2c(c(=O)[nH]c(=O)n2C)n1CCc1ccccc1 | 19 | – | – | – | 14104 | – | 4516
C/C(Cl)=C\Cn1c(N2CCCC2)nc2c1c(=O)[nH]c(=O)n2C | 11 | – | – | – | 16008 | – | 4536
CC1(C)Cc2c(c(-c3ccco3)nc3n[nH]c(N)c23)CO1 | 11 | – | – | – | 17288 | – | 4488
COC(=O)Cn1c(C(F)(F)F)nc2ccccc21 | · | – | · | · | · | · | ·
SMILES | D1 mod | DAT uptake mod | WNV NS2B-NS3 inh | AP ELISA ortho | D1 PAM confirm | D1 ag no DA | Isoprot counter
COc1cc2c(cc1OC)CN(C(=O)CCCN1C(=O)c3ccccc3C1=O)CC2 | 5 | – | – | – | 7424 | – | 3264
Cc1ccc(C(=O)C(C)OC(=O)c2n[nH]c(=O)c3ccccc23)cc1 (stereo unspecified) | · | – | · | · | · | · | ·
CC(=O)Nc1ccc(S(=O)(=O)NC2(C(F)(F)F)N=C(c3ccccc3)NC2=O)cc1 (stereo unspecified) | · | – | · | · | · | · | ·
CCO[C@H]1OC(C(=O)N2CCN(Cc3ccc4c(c3)OCO4)CC2)=C[C@@H](C)[C@@H]1CCCO | · | – | · | · | · | · | ·
CCOC(=O)c1ccc(CSc2nnc(N)s2)cc1 | 3.7 | – | – | – | 10844 | · | 2972
COc1ccc(OC)c(N2C(=O)C(Cl)=C(N3CCCCC3)C2=O)c1 | 8.9 | – | – | – | 6148 | – | –
CCOC(=O)c1sc(NC(=O)COC(=O)Cn2cnc3ccccc32)c(C(=O)OCC)c1C | 5 | · | – | – | 9720 | – | –
c1ccn(-c2ncnc3sc4c(c23)CCCC4)c1 | 7.6 | – | – | – | 13568 | · | 3372
CCCCOC(=O)CSc1nc(N)c(C#N)c(-c2ccc(OCC)cc2)c1C#N | – | – | – | – | · | · | ·
COc1nc(N(C#N)CC(N)=O)nc(N2CCCC2)n1 | 8.4 | – | – | – | 20228 | – | 6184
O=C(COc1ccccc1)N1CCN(C(=O)Cc2ccccc2)CC1 | – | – | – | – | · | · | ·
CCCC1(C(=O)OCC)NC(c2ccc(N(C)C)cc2)C2C(=O)N(c3ccccc3)C(=O)C21 (stereo unspecified) | – | – | – | – | · | · | ·
CCc1[nH]c(=O)c(C#N)c2c1COC(C)(C)C2 | · | – | · | · | · | · | ·
CCCC1(C(=O)OCC)NC(c2ccc(N(C)C)cc2)C2C(=O)N(c3ccc(OCC)cc3)C(=O)C21 (stereo unspecified) | 2.9 | – | – | – | – | – | –
CCCOc1ccc(-c2cnc(N)s2)cc1 | · | – | · | · | · | · | ·
CCN(CC)S(=O)(=O)c1ccc(C(=O)N2CCCCC2)cc1 | · | – | · | · | · | · | ·
COc1ccc(N(CC(=O)Nc2cc(OC)ccc2OC)S(=O)(=O)c2c(C)nn(C)c2C)cc1 | 8.7 | · | – | – | 14244 | – | 4064
N#CC1=C(N)OC2=C(C(=O)CCC2)C1CCc1ccccc1 (stereo unspecified) | 6.4 | – | – | – | 7756 | · | –
Cn1c(-c2ccc(F)cc2)cnc1NCc1cccc(F)c1 | · | – | · | · | · | · | ·
Cc1ccc(S(=O)(=O)n2[nH]c(=O)cc2N)cc1 | · | – | · | · | · | · | ·
CCOC(=O)CSc1nnc(CSc2nc3sc4c(c3c(=O)[nH]2)CCC4)n1C | 2.6 | – | – | – | – | – | –
CC(=O)c1cccc(NC2c3ncccc3C(=O)N2Cc2ccco2)c1 (stereo unspecified) | 20 | – | – | – | 19736 | · | 4728
CNc1nc(NC)nc(-n2c(C(F)(F)F)nc3ccccc32)n1 | 8 | – | – | – | 18112 | – | 3740
Cc1ccc(N2CCN(C(=O)c3ccccc3NC(=O)C3CC=CCC3C(=O)O)CC2)cc1 (stereo unspecified) | · | – | · | · | · | · | ·
CCCCCOCC(O)CCC(=O)NN (stereo unspecified) | · | – | · | · | · | · | ·
COC(=O)c1cccc(NC(=O)CCSc2ccc(Cl)cc2)c1C | · | – | · | · | · | · | ·
CCOC(=O)c1c(NC(=O)COC(=O)Cn2c(C(F)(F)F)nc3ccccc32)sc(C)c1C | · | – | · | · | · | · | ·
Cc1noc(C)c1CSc1nnc(-c2ccccc2)n1Cc1ccco1 | 4.7 | – | – | – | – | – | –
CC1(C)Cc2c(c(-c3ccco3)[nH]c(=O)c2C#N)CO1 | 4.3 | – | – | – | 15660 | – | 3284
